From PubChem
A selection: hits, their analogues and other compounds. The true share with any hit is near 6.4%.
EBV gp42 block: EBV gp42 inhibition; Q1HVG2; Fluorescence polarization binding assay, mP read-out; inhibition, % (tested at 21.74 µM); hit rate 0.42% among 220,000; in the data active = inhibition above about 50%
Target sequence (Q1HVG2 whole entry, looked up): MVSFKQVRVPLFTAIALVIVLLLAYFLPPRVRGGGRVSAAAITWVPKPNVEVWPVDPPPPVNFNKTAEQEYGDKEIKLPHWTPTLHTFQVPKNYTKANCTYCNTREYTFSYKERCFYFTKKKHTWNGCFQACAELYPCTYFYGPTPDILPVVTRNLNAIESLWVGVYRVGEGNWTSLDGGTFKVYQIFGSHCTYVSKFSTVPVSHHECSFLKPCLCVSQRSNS
WT yeast gro inh: growth inhibition of WT yeast, mitochondrial fusion screen | mitochondrial fusion phenotypic screen, WT strain | inhibition, % at 10 µM | hit rate 2.1% among 190,000 | AID 1362; in the data active = inhibition above about 58%; tested in S. cerevisiae
MPTP inh: permeability transition pore inhibition; isolated mouse mitochondria, Ca2+ swelling absorbance, 30 min; inhibition, % at 10 µM; hit rate 1.4% among 360,000; AID 602449;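 active = inhibition of 50% or more, scaled per plate between neutral and stimulator controls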
GRIN3A LBD mod: NR3A (human) ligand-binding domain modulation; NR3A LBD differential scanning fluorimetry, Tm shift; 0% = protein alone, 100% = glycine-bound protein; Tm shift relative to glycine control, % at 25 µM; hit rate 2.5% among 340,000; AID 1259313;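 active = melting temperature shift of at least 10% of the positive control shift, at one fixed dose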
Tb MetRS inh: blocks T. brucei methionyl-tRNA synthetase activity | purified T. brucei MetRS, ATP depletion, Kinase-Glo luminescence | inhibition, % at 11.9 µM | hit rate 0.4% among 360,000 | AID 624268;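 active = inhibition above a per-plate cutoff of the control wells' mean inhibition plus 3 SD, cut at about 5.5% in these data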
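System: purified T. brucei MetRS enzyme / Detection: Kinase-Glo luciferase luminescence reporting remaining unconsumed ATP / Medium: HEPES buffer with MgCl2, KCl, DTT, spermine, BSA, pyrophosphatase / Replication: singlicate, one well per compound / Evaluation: percent inhibition relative to median high and low control wells / Schedule: 2 h aminoacylation at 25 °C after 15 min preincubation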
CHOP inhibitor: CHOP inhibition in unfolded protein response; CHO-K1 CHOP-promoter luciferase, tunicamycin-induced, 15-18 h; inhibition, % at 10 µM; hit rate 3.8% among 220,000; AID 2732;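 active = compounds that reduced the stress-induced luciferase reporter signal by more than about 70% of percent inhibition, limit read from the data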
CHOP confirm: confirmation of CHOP induction inhibitors | shares compounds with CHOP inhibitor | inhibition, % at 10 µM | CHO-CHOP promoter luciferase reporter, tunicamycin-induced, luminescence | hit rate 45% among 2,100;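 active = mean of three repeat readings of reporter signal inhibition above a set limit, cut at about 70% in these data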
Each line names hits and unclear results; the compound was inactive in the other large screens (follow-up assays come after a bar, where shown).

CCCCOc1ccc(S(=O)(=O)NNC(=O)C2Cc3c(ccc4ccccc34)O2)cc1 (stereo not given)	CHOP inhibitor 98 | CHOP confirm inactive
COc1cccc(-c2cc3nc(NCc4ccc5occc5c4)n(C)c(=O)c3s2)c1	none (no result: EBV gp42 block, WT yeast gro inh, GRIN3A LBD mod, CHOP inhibitor)
CCNC(=S)N/N=C/c1cc(Br)cc(Br)c1OC	CHOP inhibitor 102 (no result: WT yeast gro inh) | CHOP confirm 80
O=C(Cc1ccccc1)NCC(=O)OCC(=O)c1ccc(Cl)c([N+](=O)[O-])c1	GRIN3A LBD mod 12
O=C1CCCN1CCC(=O)N1CCCC(N2CCN(c3ccccc3F)CC2)C1 (stereo not given)	none (no result: EBV gp42 block, WT yeast gro inh, CHOP inhibitor)
CC(C)C[C@H](NC(=O)C1CCN(S(=O)(=O)c2ccccc2)CC1)C(=O)NCc1ccncc1	none (no result: EBV gp42 block, WT yeast gro inh, CHOP inhibitor)
COc1ccc(Br)cc1CN(C)CC(=O)Nc1cc(Cl)ccc1Cl	none
CCOC(=O)c1ccc(N=c2ssnc2Cl)cc1	CHOP inhibitor 98 | CHOP confirm inactive
CCC(=O)OC1CC(C)N(C(=O)c2ccccc2)c2ccc(C)cc21 (stereo not given)	none
N#Cc1nc(-c2ccccc2)oc1N1CCN(C(=O)c2ccco2)CC1	none (no result: EBV gp42 block, WT yeast gro inh, CHOP inhibitor)
NNC(=O)c1cc2c(s1)CCCCCC2	none
O=C(Cn1c(=O)oc2ccccc21)Nc1ccc(Cl)cc1	none (no result: EBV gp42 block, WT yeast gro inh, CHOP inhibitor)
Cc1ccc(C2=CC(c3ccc(N(C)C)cc3)n3nnnc3N2)cc1 (stereo not given)	CHOP inhibitor 100 | CHOP confirm inactive
Cc1ccc2nc(NC(=O)c3ccc(OCC4CCCO4)cc3)sc2c1 (stereo not given)	none
CC1(C)CC(=O)C(=Cc2cn(-c3ccccc3)nc2-c2ccc(Cl)cc2)C(=O)C1	CHOP inhibitor 105 | CHOP confirm inactive
CC(C)CCn1c(SC(C)C(=O)NC2CC2)nc2ccccc2c1=O (stereo not given)	none (no result: EBV gp42 block, WT yeast gro inh, CHOP inhibitor)
COC(=O)c1ccc(CC(=O)c2nc3ccccc3s2)cc1	none
CC1CCc2c(sc3ncn(CC(=O)N=Nc4c(O)[nH]c5ccccc45)c(=O)c23)C1 (stereo not given)	CHOP inhibitor 105 (no result: WT yeast gro inh) | CHOP confirm 113
O=[N+]([O-])c1ccc(/C=N/N=C/c2ccc([N+](=O)[O-])o2)o1	CHOP inhibitor 108 | CHOP confirm 134
Cn1c(SCC(=O)N/N=C/c2ccc([N+](=O)[O-])s2)nnc1-c1ccccc1	CHOP inhibitor 105 | CHOP confirm inactive
Cc1cc(C)n(-c2ccc([N+](=O)[O-])cc2)n1	none
Cc1ccc(C(=O)Cc2ccccc2)cc1	none (no result: EBV gp42 block, WT yeast gro inh, CHOP inhibitor)
COc1cc(/C=C(\C#N)C(=O)Nc2ccc(C(=O)O)cc2)ccc1OC(=O)c1cccc(F)c1	none (no result: EBV gp42 block, WT yeast gro inh, CHOP inhibitor)
CN(C)S(=O)(=O)c1ccc(C(=O)Nc2ccc3ncccc3c2)cc1	none (no result: EBV gp42 block, WT yeast gro inh, CHOP inhibitor)
N#Cc1ccccc1NC(=O)Nc1cccc(Cl)c1	none
CCSc1nc(=S)n(Cc2ccccc2)c(C)c1C(C)=O	none
COc1ccc(-n2cccc2/C=C2\C(=N)N3N=C(c4ccco4)SC3=NC2=O)cc1	EBV gp42 block 76, CHOP inhibitor 102 | CHOP confirm inactive
CCc1ccc2c(c1)C(c1ccc([N+](=O)[O-])cc1)=NNC(c1ccc(C)cc1)=N2	CHOP inhibitor 97 | CHOP confirm 83
Cc1nn(Cc2c(Cl)cccc2Cl)c(C)c1NC(=O)c1cn(-c2ccccc2)nc1-c1ccccc1	CHOP inhibitor 109 | CHOP confirm 106
COCCn1c(=NC(=O)c2cc3ccccc3oc2=O)sc2cc(S(N)(=O)=O)ccc21	CHOP inhibitor 101 | CHOP confirm inactive
Cc1cccc(C(=O)c2cnc3ccccc3c2-c2ccccc2)c1	WT yeast gro inh 62, CHOP inhibitor 102 | CHOP confirm 77
O=C(OCC(=O)N1CCc2ccccc21)c1ccc(Br)o1	none (no result: EBV gp42 block, WT yeast gro inh, CHOP inhibitor)
N#C/C(=C\c1ccc([N+](=O)[O-])o1)C(=O)Nc1ccc(F)cc1	CHOP inhibitor 108 | CHOP confirm 106
Cc1c(NS(=O)(=O)c2cccs2)cccc1-c1nc2cccnc2s1	none (no result: WT yeast gro inh)
COc1ccc(NC(=O)/C(Cl)=C(/Cl)S(=O)Cc2ccccc2Cl)cn1 (stereo not given)	CHOP inhibitor 110 (no result: MPTP inh, Tb MetRS inh) | CHOP confirm 120
CCC(C)(C)NC(=O)C(c1cccn1C)N(C(=O)Cn1nnc2ccccc21)c1ccc(F)cc1 (stereo not given)	CHOP inhibitor 96 | CHOP confirm 79
Cc1nn(C)c(C)c1CN(C)S(=O)(=O)c1ccc(F)cc1	none
O=C(CCNS(=O)(=O)c1cccc2nsnc12)NCc1ccco1	none
Cc1nn(-c2ccccc2)c(Cl)c1CN(C(=O)CCl)c1ccc(Cl)cc1	CHOP inhibitor 109 | CHOP confirm 140
Cc1cc(N2CCOCC2)nc2ccc(NC(=S)N3CCN(c4ccccc4)CC3)cc12	CHOP inhibitor 101 | CHOP confirm inactive
CC(=O)N1CCN(c2ccc(OC[C@H]3CO[C@](Cn4ccnc4)(c4ccc(Cl)cc4Cl)O3)cc2)CC1	none
CCOC(=O)N1CCN(CC(=O)Nc2ccc(F)c(F)c2F)CC1	none
CC(C)Cn1c(=O)c2ccccc2n2c(SCC(=O)N3c4ccccc4CC3C)nnc12 (stereo not given)	GRIN3A LBD mod 20, CHOP inhibitor 98 | CHOP confirm 85
O=C(COc1ccc(S(=O)(=O)N2CCCC2)cc1[N+](=O)[O-])N1CCCC1	none (no result: EBV gp42 block, WT yeast gro inh, CHOP inhibitor)
CCOc1cc(C(=O)CSc2nnc(CNc3ccc(Cl)cc3)o2)ccc1NC(=O)CC	CHOP inhibitor 105 | CHOP confirm 112
C/C(=C\c1ccco1)C1C(C#N)=C(N)Oc2n[nH]c(-c3ccc(C)cc3)c21 (stereo not given)	CHOP inhibitor 105 | CHOP confirm 114
Nc1ccc2oc(-c3cc(Br)ccc3Cl)nc2c1	CHOP inhibitor 97 | CHOP confirm 74
COc1ccc(OCC(=O)Nc2ccc(C(=O)Nc3ccccc3C(=O)O)cc2)cc1	none (no result: EBV gp42 block, WT yeast gro inh, CHOP inhibitor)
CCCC(=O)c1ccc(N2CCN(C(=O)c3ccccc3)CC2)c(F)c1	none
COc1ccccc1NCC(O)Cn1c2ccccc2c2ccccc21 (stereo not given)	GRIN3A LBD mod 11, CHOP inhibitor 100 | CHOP confirm inactive
Cn1c(=O)cc(SCC(=O)NCCC2=CCCCC2)c2ccc(Cl)cc21	CHOP inhibitor 97 | CHOP confirm 90
CC(C)(C)C(=O)Cn1ncc(Br)c(Br)c1=O	CHOP inhibitor 104 | CHOP confirm 85
O=C(CCl)Oc1ccc2occ(C(=O)c3cccs3)c2c1	none
